# Assay results collected from several papers.
# Target: Serine/threonine-protein kinase Nek9 (NEK9, Homo sapiens, UniProt Q8TD19)
# Residues used in one study (Q8TD19 1-979): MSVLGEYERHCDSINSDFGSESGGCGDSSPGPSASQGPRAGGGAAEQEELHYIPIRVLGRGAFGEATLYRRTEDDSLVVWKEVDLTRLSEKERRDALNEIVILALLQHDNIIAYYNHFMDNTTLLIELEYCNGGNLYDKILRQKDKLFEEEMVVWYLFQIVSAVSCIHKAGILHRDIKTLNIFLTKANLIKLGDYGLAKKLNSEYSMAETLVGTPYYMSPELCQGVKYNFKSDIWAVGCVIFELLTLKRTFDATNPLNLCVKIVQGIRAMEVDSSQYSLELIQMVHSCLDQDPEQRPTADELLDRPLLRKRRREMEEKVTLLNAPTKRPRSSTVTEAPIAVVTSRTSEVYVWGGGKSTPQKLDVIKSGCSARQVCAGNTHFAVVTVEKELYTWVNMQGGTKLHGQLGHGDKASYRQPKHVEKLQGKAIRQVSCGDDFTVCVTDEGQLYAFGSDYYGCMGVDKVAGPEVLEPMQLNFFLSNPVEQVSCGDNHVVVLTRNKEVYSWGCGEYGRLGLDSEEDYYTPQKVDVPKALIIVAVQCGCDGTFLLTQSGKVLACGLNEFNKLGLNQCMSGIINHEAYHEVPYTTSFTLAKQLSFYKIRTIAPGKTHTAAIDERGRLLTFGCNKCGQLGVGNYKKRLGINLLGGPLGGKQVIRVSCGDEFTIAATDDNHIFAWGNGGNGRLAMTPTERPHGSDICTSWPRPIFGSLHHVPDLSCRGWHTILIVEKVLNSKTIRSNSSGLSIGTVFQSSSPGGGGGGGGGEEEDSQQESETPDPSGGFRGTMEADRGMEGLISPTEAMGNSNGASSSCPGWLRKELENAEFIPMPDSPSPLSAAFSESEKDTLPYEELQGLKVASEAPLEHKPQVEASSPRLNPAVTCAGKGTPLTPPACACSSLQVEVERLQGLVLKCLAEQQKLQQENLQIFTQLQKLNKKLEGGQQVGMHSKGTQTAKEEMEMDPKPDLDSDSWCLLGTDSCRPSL
Compound,assay,setting,measurement,result
CC/C(=N\NC(=O)NCc1cccc(O)c1)c1ccc(O)c(C)c1O,"enzyme activity, inhibitor",0.1 µM,inhibition,-2.8%
Cc1cc(NC(=O)c2cccc3cc(-c4cccc5[nH]nc(N)c45)ccc23)ccc1F,"enzyme activity, inhibitor",0.1 µM,activity vs control,126%
CC(C)(O)[C@H]1CC[C@H](Nc2ccc3ncc(-c4cccc(C(F)(F)F)c4)n3n2)CC1,"enzyme activity, inhibitor",1 µM,remaining activity,79.5%
O=C(O)[C@@H]1[C@@H](Cn2nnc3ccccc3c2=O)CC[C@H]1C(=O)c1ccc(OCCC2CCOCC2)cc1,"cell-free assay, competition with immobilised ligand",1 µM,remaining binding,100%
Cc1cnc(NC2CCOCC2)nc1-n1cnc(C(=O)NC(CN)c2cc(F)cc(Cl)c2)c1 (centres unmarked),"enzyme activity, inhibitor, radiometric",1 µM,remaining activity,101%
CCCS(=O)(=O)Nc1ccc(F)c(C(=O)c2c[nH]c3ncc(-c4ccc(Cl)cc4)cc23)c1F,"enzyme activity, inhibitor",1 µM,inhibition,< 10%
N[C@H]1CCN(c2nccc(-c3cnn4ncccc34)n2)C1,binding,1 µM,remaining binding,100%
N#CCCc1ccc2c(c1)-c1[nH]c3ccc([N+](=O)[O-])cc3c1CC(=O)N2,cell-free assay,0.5 µM,remaining signal,103%
C[C@H](NC(=O)c1cnc2n1[C@](C)(Cc1ccc(C#N)cc1)C(=O)N2c1cc(Cl)c(F)c(Cl)c1)C(=O)NC1(c2ccccn2)CC1,"cell-free assay, competition with immobilised ligand",1 µM,remaining binding,100%
CC(C)(C)c1nc(-c2cccc(NS(=O)(=O)c3c(F)cccc3F)c2F)c(-c2ccnc(N)n2)s1,"enzyme activity, inhibitor, radiometric",1 µM,remaining activity,106%
Oc1cccc(-c2nc(N3CCOCC3)c3oc4ncccc4c3n2)c1,cell-free assay,0.5 µM,remaining signal,99.3%
Cc1nc(N2CC[C@@H](O)C2)ncc1-c1cc(C(F)(F)F)cc2[nH]ncc12,"binding, competition with immobilised ligand",1 µM,remaining binding,96%
COc1cc(Nc2c(C#N)cnc3cc(OCCCN4CCN(C)CC4)c(OC)cc23)c(Cl)cc1Cl,cell-free assay,0.5 µM,remaining signal,94%
O=C(NS(=O)(=O)c1ccc(NCC2CCOCC2)c([N+](=O)[O-])c1)c1ccc(N2CCN(Cc3ccc(C(F)(F)F)cc3-c3ccc(Cl)cc3)CC2)cc1Oc1cnc2[nH]ccc2c1,"cell-free assay, competition with immobilised ligand",1 µM,remaining binding,100%
O=C1NC(=O)c2cc(Nc3ccc(F)cc3)c(Nc3ccc(F)cc3)cc21,cell-free assay,0.5 µM,remaining signal,107%
CCCOc1ccc([C@@H]2[C@@H](C(=O)O)[C@H](c3ccc4c(c3)OCO4)CN2CC(=O)Nc2c(CC)cccc2CC)cc1,"cell-free assay, competition with immobilised ligand",1 µM,remaining binding,100%
COc1cc2ncnc(Nc3ccc(Oc4ccccc4)cc3C)c2cc1OC,"enzyme activity, inhibitor",1 µM,inhibition,-2%
